According to ChEMBL document CHEMBL1156965, “Design, synthesis and antimalarial/anticancer evaluation of spermidine linked artemisinin conjugates designed to exploit polyamine transporters in Plasmodium falciparum and HL-60 cancer cell lines” (Bioorg Med Chem, 2010):

Tests used:
Plasmodium falciparum = assay: Antimalarial activity against chloroquine-sensitive Plasmodium falciparum 3D7 infected in human erythrocytes assessed as [3H]hypoxanthine incorporation after 24 hrs by liquid scintillation and luminescence counting; format: functional, organism-based
Summary of the method: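 3D7 P. falciparum kept in human erythrocytes in RPMI-1640 with 25 mM HEPES, 32 mM NaHCO3, 10% human serum, under 3% O2/4% CO2/93% N2. Assay at 2% parasitemia, 0.5% haematocrit, triplicate, 37 °C. 0.5 µCi [3H]-hypoxanthine added after 24 h, then 24 h more (48 h total). Harvested and scintillation counted. IC50 by probit interpolation of log dose–response versus control wells.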

HL-60 = assay: Antitumor activity against human HL60 cells after 72 hrs by MTT assay; format: functional, cell-based; conditions: HL-60, 72 h
Summary of the method: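 HL-60 cells in RPMI-1640 with 10% FBS and 1% L-glutamine, passages 5–15, viability >95%. 2.5 × 10^4 cells/well exposed to 0.01–100 µM for 72 h, DMSO final <0.5% v/v. MTT added for 4 h at 37 °C, then SDS/DMF lysis for 4 h. A570, reference 590 nm, as % of vehicle. Quadruplicate, ≥3 experiments. IC50 from individual curves.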

Row | Structure (SMILES) | IC50 (Plasmodium falciparum) | IC50 (HL-60)
1 | C[C@H]1[C@@H](CCNCCCCNCCCN)O[C@@H]2O[C@@]3(C)CC[C@H]4[C@H](C)CC[C@@H]1[C@@]24OO3 | 259 nM | 17800 nM
2 | C[C@H]1[C@@H](CCNCCCN(CCCCNC(=O)OC(C)(C)C)C(=O)OC(C)(C)C)O[C@@H]2O[C@@]3(C)CC[C@H]4[C@H](C)CC[C@@H]1[C@@]24OO3 | 0.76 nM | 16600 nM
3 | C[C@H]1[C@@H](CCN(CCCCNC(=O)OC(C)(C)C)CCCNC(=O)OC(C)(C)C)O[C@@H]2O[C@@]3(C)CC[C@H]4[C@H](C)CC[C@@H]1[C@@]24OO3 | > 100 nM | > 100000 nM
4 | C[C@H]1[C@@H](CCNCCCCN(CCCNC(=O)OC(C)(C)C)C(=O)OC(C)(C)C)O[C@@H]2O[C@@]3(C)CC[C@H]4[C@H](C)CC[C@@H]1[C@@]24OO3 | 0.21 nM | 11600 nM
5 | C[C@H]1[C@@H](CC(=O)NCCCN(CCCCNC(=O)OC(C)(C)C)C(=O)OC(C)(C)C)O[C@@H]2O[C@@]3(C)CC[C@H]4[C@H](C)CC[C@@H]1[C@@]24OO3 | 4.3 nM | 31200 nM
6 | C[C@H]1[C@@H](CC(=O)N(CCCCNC(=O)OC(C)(C)C)CCCNC(=O)OC(C)(C)C)O[C@@H]2O[C@@]3(C)CC[C@H]4[C@H](C)CC[C@@H]1[C@@]24OO3 | 4.8 nM | > 100000 nM
7 | C[C@H]1[C@@H](CC(=O)NCCCCN(CCCNC(=O)OC(C)(C)C)C(=O)OC(C)(C)C)O[C@@H]2O[C@@]3(C)CC[C@H]4[C@H](C)CC[C@@H]1[C@@]24OO3 | 2.6 nM | 22000 nM
8 | C[C@H]1[C@@H](CCNCCCNCCCCN)O[C@@H]2O[C@@]3(C)CC[C@H]4[C@H](C)CC[C@@H]1[C@@]24OO3 | 350 nM | 29200 nM
9 | C[C@H]1[C@@H](CCN(CCCN)CCCCN)O[C@@H]2O[C@@]3(C)CC[C@H]4[C@H](C)CC[C@@H]1[C@@]24OO3 | 15.2 nM | > 100000 nM
10 | C[C@H]1[C@@H](CC(=O)NCCCCNCCCN)O[C@@H]2O[C@@]3(C)CC[C@H]4[C@H](C)CC[C@@H]1[C@@]24OO3 | 727 nM | 35200 nM
11 | C[C@H]1[C@@H](CC(=O)NCCCNCCCCN)O[C@@H]2O[C@@]3(C)CC[C@H]4[C@H](C)CC[C@@H]1[C@@]24OO3 | 81 nM | 47700 nM
12 | C[C@H]1[C@@H](CC(=O)N(CCCN)CCCCN)O[C@@H]2O[C@@]3(C)CC[C@H]4[C@H](C)CC[C@@H]1[C@@]24OO3 | 108 nM | > 100000 nM
13 | C[C@@H]1CC[C@H]2[C@@H](C)C(=O)O[C@@H]3O[C@@]4(C)CC[C@@H]1[C@]32OO4 [ARTEMISININ] | 9.2 nM | 
